For 13 compounds, IC50 results are on record in ChEMBL document CHEMBL1143945, “N-phenethyl and N-naphthylmethyl isatins and analogues as in vitro cytotoxic agents” (Bioorg Med Chem, 2008).

The test system of one assay is U-937. Briefly: Cytotoxicity against human U937 cells. It counts as functional, cell-based. Summed up: (§1)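 ATCC lines kept in RPMI-1640 with 2 mM L-glutamine, sodium bicarbonate, 5% FCS at 37 °C, 5% CO2. Adherent cells trypsinized, and viable cells counted by Trypan blue on a hemocytometer before seeding. MTS (CellTiter 96 AQueous One) metabolic read-out. IC50 is 50% inhibition of metabolic activity from sigmoidal dose-response curves. Triplicates in at least two independent experiments.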

The next assay has as its system MCF7. The assay can be described thus: Cytotoxicity against human MCF7 cells. It counts as functional, cell-based. In outline:
as §1

In a further assay the test system is HCT-116. Briefly: Cytotoxicity against human HCT116 cells. It counts as functional, cell-based. In outline:
as §1

Another assay deals with Jurkat. The assay can be described thus: Cytotoxicity against human Jurkat cells. It counts as functional, cell-based. In outline:
as §1

The test system of another assay is MDA-MB-231. The assay can be described thus: Cytotoxicity against human MDA-MB-231 cells. It counts as functional, cell-based. Summed up: as §1
The next assay deals with A-375. The assay can be described thus: Cytotoxicity against human A375 cells. Format: functional, cell-based. Summed up:
as §1

For the next assay, the system named is PC-3. The assay can be described thus: Cytotoxicity against human PC3 cells. Format: functional, cell-based. Summed up: as §1
Assay [1] can be described thus: Inhibition of bovine neuronal tubulin polymerization for 60 mins. On the set-up: species or system Bos taurus. In outline: (§2)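 Purified bovine neuronal tubulin reaction mix from a commercial kit, run per the manufacturer. Compound or DMSO vehicle is added at varying concentrations. Polymerization is followed kinetically at 37 °C for 1 h by fluorescence, excitation 360 ± 10 nm and emission 440 ± 10 nm. IC50 is read at the 20 or 60 min time point. Duplicates in one experiment.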

Assay [2] can be described thus: Inhibition of bovine neuronal tubulin polymerization for 20 mins. The arrangement: species or system Bos taurus. In outline: as §2

pIC50: −log10 of the molar value.

In the case of `COc1cccc(C(=O)CN2C(=O)C(=O)c3cc(Br)cc(Br)c32)c1`, the pIC50 – broadly, the IC50 on a negative log10 scale, so that one unit is a factor of ten – in the assay with U-937 is 5.33.
For `COc1ccc(C(=O)CN2C(=O)C(=O)c3cc(Br)cc(Br)c32)cc1`, in the assay on U-937, the negative-log IC50 (pIC50) was 5.27.
With `O=C1C(=O)N(CCc2ccc(Br)cc2)c2c(Br)cc(Br)cc21`, the pIC50 is 6.06 in the assay with U-937; 5.22 in the assay with MCF7; 5.79 with HCT-116; 5.94 with Jurkat; 5.70 in the assay on MDA-MB-231; 5.36 in the assay on A-375. For the same compound, the pIC50 in the assay on PC-3 is 5.66.
For the compound `O=C1C(=O)N(Cc2cccc3ccccc23)c2c(Br)cc(Br)cc21`, the pIC50 with U-937 is 6.72; in the assay with MCF7, 5.11; with HCT-116 it was 5.94; in the assay on Jurkat, 6.04; in the assay with MDA-MB-231 it was 5.60; in assay [1] it was 4.92. Further, the figures for the pIC50 (in assay [2]; with A-375; with PC-3) were 5.33, 5.40 and 5.84, respectively.
`O=C1C(=O)N(CCc2cccc(Br)c2)c2c(Br)cc(Br)cc21`: the negative logarithm of the IC50 (pIC50) with U-937 was 6.11; in the assay on MCF7 it was 5.39; with HCT-116 it was 5.85; with Jurkat it was 5.92; with MDA-MB-231, 5.57; in the assay with A-375 it was 5.46. Moreover, in the assay with PC-3, the negative-log IC50 (pIC50) is 5.68.
With `O=C(CN1C(=O)C(=O)c2cc(Br)cc(Br)c21)c1ccc(Br)cc1`, the pIC50 in the assay with U-937 was 5.04.
As for `COc1ccc(CCN2C(=O)C(=O)c3cc(Br)cc(Br)c32)cc1`, the pIC50 with U-937 is 5.63; with Jurkat, 5.58; in the assay with MDA-MB-231, 5.35.
For the compound `CC[C@]1(O)C[C@@H]2CN(CCc3c([nH]c4ccccc34)[C@@](C(=O)OC)(c3cc4c(cc3OC)N(C)[C@H]3[C@@](O)(C(=O)OC)[C@H](OC(C)=O)[C@]5(CC)C=CCN6CC[C@]43[C@@H]65)C2)C1` [VINBLASTINE], the results for the pIC50 in [1] and in assay [2] were 5.78 and 6.02, respectively.
For the compound `O=C(CN1C(=O)C(=O)c2cc(Br)cc(Br)c21)c1ccccc1`, the negative-log IC50 (pIC50) in the assay with U-937 was 5.00.
Turning to `O=C1C(=O)N(CCc2ccccc2)c2c(Br)cc(Br)cc21`, the pIC50 in the assay on U-937 is 6.11; in the assay with Jurkat, 5.82; with MDA-MB-231 it was 5.36; in [1], 5.18; in assay [2], 5.39.
On to `O=C1C(=O)N(Cc2ccc3ccccc3c2)c2c(Br)cc(Br)cc21`, for which the negative-log IC50 (pIC50) in the assay with U-937 was 6.13; in the assay with MCF7, 5.46; with HCT-116, 5.82; in the assay on Jurkat, 6.39; with MDA-MB-231, 5.59; in assay [1] it was 5.19. Further, the pIC50 in assay [2] is 5.54; in the assay with A-375, 5.18; in the assay on PC-3, 5.64.
With `O=C(CN1C(=O)C(=O)c2cc(Br)cc(Br)c21)c1cccc(Br)c1`, the pIC50 in the assay with U-937 was 5.20.
Take `COc1cccc(CCN2C(=O)C(=O)c3cc(Br)cc(Br)c32)c1`: the pIC50 was 5.97 with U-937, 5.70 in the assay on Jurkat and 5.28 with MDA-MB-231.
